Active and inactive are the calls of the source. The rule behind the calls is not given here.
Tests used:
Assay type in all cases: functional, organism-based
Mus musculus [1] = experiment: […] of lipid peroxidation in gastrocnemius muscle of C57BL/6 mouse tail suspension model assessed as decrease of thiobarbituric acid-reactive substance level at 2.5 pmol administered in gastrocnemius muscle qd for 10 days by RT-PCR analysis
Summary of the method: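 Male C57BL/6 mice, 7 weeks old. Compound in 0.9% saline with 0.1% propylene glycol, 2.5 pmol/leg (50 µL) injected into one gastrocnemius and vehicle into the other, given every 24 h. Tail suspension began 24 h after the first dose and lasted 10 days; ground mice served as controls. Muscle taken 6 h after the day-10 dose. TBARS measured by fluorescence ([…]) against a tetraethoxypropane standard; n=4, two-way ANOVA.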

Mus musculus [2] = experiment: Reduction of gastrocnemius muscle weight loss in C57BL/6 mouse tail suspension model at 2.5 pmol administered in gastrocnemius muscle qd for 10 days relative to whole body weight
Mus musculus [3] = experiment: Reduction of MuRF-1 mRNA expression in gastrocnemius muscle of C57BL/6 mouse tail suspension model at 2.5 pmol administered in gastrocnemius muscle qd for 10 days by RT-PCR analysis
Summary of the method: (§1)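 Male C57BL/6 mice, 7 weeks old, injected intramuscularly in one gastrocnemius with 2.5 pmol/leg in saline/0.1% propylene glycol every 24 h; vehicle went into the contralateral leg. Tail suspension lasted 10 days and ground mice served as controls. Gastrocnemius taken 6 h after the last dose. mRNA measured by real-time PCR and given as % of the vehicle-ground level; mean ± SE, n=4.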

Mus musculus [4] = experiment: Reduction of atrogin-1 mRNA expression in gastrocnemius muscle of C57BL/6 mouse tail suspension model at 2.5 pmol administered in gastrocnemius muscle qd for 10 days by RT-PCR analysis; summary of the method: as §1

SMILES | Activity (Mus musculus [1]) | Activity (Mus musculus [2]) | Activity (Mus musculus [3]) | Activity (Mus musculus [4])
CC(=O)N[C@@H](CS)C(=O)O | Active | Active |  | 
O=c1cc(-c2ccccc2)oc2ccccc12 | inactive |  | inactive | inactive
O=c1c(O)c(-c2ccc(O)c(O)c2)oc2cc(O)cc(O)c12 | Active | Active | Active | Active
